Laboratory results as given in ChEMBL document CHEMBL1152818, “Structural bioinformatics-based design of selective, irreversible kinase inhibitors” (Science, 2005).
pEC50, pIC50: −log10 of the molar value. Values belong to the compound of their own block, whether it stands above or below them. Active and inactive are the calls of the source. The rule behind the calls is not given here.

Tests used:
[1] = molecular target: T1, Ribosomal protein S6 kinase alpha-3 (Homo sapiens, UniProt P51812); assay: Inhibition of RSK2 C-terminal kinase domain expressed in Escherichia coli preincubated for 30 mins
Method in brief: (§1)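 His6-tagged RSK2 CTDs (WT or mutant) expressed in E. coli, activated with bacterially expressed His6-ERK2 plus ATP. Enzyme at 1 nM pretreated with inhibitor for 30 min, then assayed with 0.1 mM ATP and 0.1 mM "CTD-tide" peptide substrate.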

[2] = molecular target: Ribosomal protein S6 kinase alpha-3 (Homo sapiens, UniProt P51812, C436V); assay: Inhibition of RSK2 C-terminal kinase domain C436V mutant expressed in Escherichia coli preincubated for 30 mins; method in brief: as §1
[3] = molecular target: Ribosomal protein S6 kinase alpha-3 (Homo sapiens, UniProt P51812, T493M); assay: Inhibition of RSK2 C-terminal kinase domain T493M mutant expressed in Escherichia coli preincubated for 30 mins; method in brief: as §1
[4] = molecular target: T1, Ribosomal protein S6 kinase alpha-3; assay: Binding affinity to wild type RSK2 at 1 uM preincubated for 1 hr by denaturing gel electrophoresis and Western blot
Method in brief: (§2)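 His6-tagged RSK2 C-terminal kinase domains (WT or mutant) exposed to 1 μM biotin-fmk for 1 hour in the presence of His6-ERK2. Proteins resolved by SDS-PAGE. Western blot probed with streptavidin-HRP for covalent label and anti-His6 for total protein.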

[5] = test system: Ribosomal protein S6 kinase alpha-3 (Homo sapiens), P51812 [C436V]; assay: Binding affinity to RSK2 C436V mutant at 1 uM preincubated for 1 hr by denaturing gel electrophoresis and Western blot; method in brief: as §2
[6] = test system: Ribosomal protein S6 kinase alpha-3 (Homo sapiens), P51812 [T493M]; assay: Binding affinity to RSK2 T493M mutant at 1 uM preincubated for 1 hr by denaturing gel electrophoresis and Western blot; method in brief: as §2
[7] = molecular target: T1, Ribosomal protein S6 kinase alpha-3; assay: Binding affinity to RSK2 in HEK293 cells assessed as protein labeling at 1 µM preincubated for 1 hr by immunodepletion method
[8] = molecular target: Ribosomal protein S6 kinase alpha-1 (Homo sapiens) (UniProt Q15418); assay: Binding affinity to RSK1 in HEK293 cells assessed as protein labeling at 1 µM preincubated for 1 hr by immunodepletion method
[9] = molecular target: T1, Ribosomal protein S6 kinase alpha-3; assay: Binding affinity to RSK2 in HEK293 cells assessed as protein labeling at 1 µM preincubated for 1 hr by enhanced chemiluminescence detection
[10] = molecular target: Ribosomal protein S6 kinase alpha-1 (Homo sapiens) (UniProt Q15418); assay: Binding affinity to RSK1 in HEK293 cells assessed as protein labeling at 1 µM preincubated for 1 hr by enhanced chemiluminescence detection
[11] = molecular target: Tyrosine-protein kinase Fyn (Homo sapiens, UniProt P06241, V285C); assay: Inhibition of FYN Val285Cys mutant expressed in Escherichia coli
[12] = test system: NIH3T3; assay: Inhibition of Rous sarcoma virus wild type V-src expressed in mouse NIH-3T3 cells assessed as reduction in steady-state phosphotyrosine level preincubated for 1 hr by Western blot; format: cell-based
[13] = test system: Tyrosine-protein kinase transforming protein Src (Avian leukosis virus RSA (RSV-SRA) (Rous sarcoma virus (strainSchmidt-Ruppin A))), P00524 [V281C]; assay: Inhibition of Rous sarcoma virus V-src V281C mutant expressed in mouse NIH-3T3 cells assessed as reduction in steady-state phosphotyrosine level preincubated for 1 hr by Western blot; format: cell-based; conditions: NIH3T3
[14] = test system: NIH3T3; assay: Reversion of Rous sarcoma virus wild type V-src-dependent cell morphology in mouse NIH-3T3 cells assessed as cells acquiring actin stress fibres at 1 uM after 16 hrs by phalloidin-FITC and DAPI staining; format: cell-based
[15] = test system: Tyrosine-protein kinase transforming protein Src (Avian leukosis virus RSA (RSV-SRA) (Rous sarcoma virus (strainSchmidt-Ruppin A))), P00524 [V281C]; assay: Reversion of Rous sarcoma virus V-src V281C mutant-dependent cell morphology in mouse NIH-3T3 cells assessed as cells acquiring actin stress fibres at 1 uM after 16 hrs by phalloidin-FITC and DAPI staining; format: cell-based; conditions: NIH3T3
[16] = Inhibition of EGF-stimulated RSK2 Ser386 autophosphorylation in serum starved african green monkey COS7 cells by immunoprecipitation and Western blot; format: cell-based, Chlorocebus aethiops; conditions: cos-7
Method in brief: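 COS-7 cells serum-deprived 20 h, exposed to a range of inhibitor concentrations, then stimulated with EGF (1 ng/mL) for 10 min. Endogenous RSK2 immunoprecipitated and blotted for phospho-Ser386 and total RSK2. EC50 taken from the concentration series.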

[17] = molecular target: Ribosomal protein S6 kinase alpha-5 (Homo sapiens) (UniProt O75582); assay: Inhibition of MSK1-mediated histone H3 Ser10 phosphorylation expressed in serum starved african green monkey COS7 cells by Western blot; format: cell-based; conditions: COS-7
Method in brief: (§3)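 COS-7 cells transfected with HA-tagged WT or M498T MSK1. Lysed in Laemmli buffer. Western blots probed for phospho-Ser386 RSK (MSK1 autophosphorylation), HA epitope and phospho-Ser10 histone H3.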

[18] = test system: Ribosomal protein S6 kinase alpha-5 (Homo sapiens), O75582 [M498T]; assay: Inhibition of MSK1 M498T mutant phosphorylation expressed in serum starved african green monkey COS7 cells by Western blot; format: cell-based; conditions: COS-7; method in brief: as §3
[19] = test system: NIH3T3; assay: Inhibition of PMA-stimulated histone H3 phosphorylation in mouse NIH-3T3 cells at 10 uM by SDS page and Western blot; format: functional, cell-based
[20] = test system: COS-7; assay: Inhibition of EGF-stimulated ERK1 phosphorylation in serum starved african green monkey COS7 cells at 10 µM by Western blot; conditions: Chlorocebus aethiops
[21] = test system: COS-7; assay: Inhibition of EGF-stimulated ERK2 phosphorylation in serum starved african green monkey COS7 cells at 10 µM by Western blot; conditions: Chlorocebus aethiops

T1 sequence (P51812 whole entry, the tested form may be a part): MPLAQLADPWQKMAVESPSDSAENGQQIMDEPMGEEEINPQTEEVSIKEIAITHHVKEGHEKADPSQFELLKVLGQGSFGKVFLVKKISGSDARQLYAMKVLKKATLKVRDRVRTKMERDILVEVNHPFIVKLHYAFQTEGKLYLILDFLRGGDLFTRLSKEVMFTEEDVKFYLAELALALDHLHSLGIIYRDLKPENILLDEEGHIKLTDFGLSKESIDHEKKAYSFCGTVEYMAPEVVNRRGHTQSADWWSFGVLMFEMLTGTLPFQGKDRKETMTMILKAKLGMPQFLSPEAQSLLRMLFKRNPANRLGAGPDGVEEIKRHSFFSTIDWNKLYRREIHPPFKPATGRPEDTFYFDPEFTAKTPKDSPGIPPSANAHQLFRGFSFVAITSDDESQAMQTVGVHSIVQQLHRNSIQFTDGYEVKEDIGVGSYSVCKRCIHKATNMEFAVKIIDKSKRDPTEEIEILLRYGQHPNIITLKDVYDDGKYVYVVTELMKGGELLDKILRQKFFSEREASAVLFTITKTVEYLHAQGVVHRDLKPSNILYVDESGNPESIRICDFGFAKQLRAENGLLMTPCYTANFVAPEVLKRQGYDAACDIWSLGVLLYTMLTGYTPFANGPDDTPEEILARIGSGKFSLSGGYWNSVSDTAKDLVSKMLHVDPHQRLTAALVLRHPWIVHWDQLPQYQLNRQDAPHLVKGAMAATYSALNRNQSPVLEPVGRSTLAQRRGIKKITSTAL
Chain of Tyrosine-protein kinase Fyn (P06241 2-537 V285C limits assumed): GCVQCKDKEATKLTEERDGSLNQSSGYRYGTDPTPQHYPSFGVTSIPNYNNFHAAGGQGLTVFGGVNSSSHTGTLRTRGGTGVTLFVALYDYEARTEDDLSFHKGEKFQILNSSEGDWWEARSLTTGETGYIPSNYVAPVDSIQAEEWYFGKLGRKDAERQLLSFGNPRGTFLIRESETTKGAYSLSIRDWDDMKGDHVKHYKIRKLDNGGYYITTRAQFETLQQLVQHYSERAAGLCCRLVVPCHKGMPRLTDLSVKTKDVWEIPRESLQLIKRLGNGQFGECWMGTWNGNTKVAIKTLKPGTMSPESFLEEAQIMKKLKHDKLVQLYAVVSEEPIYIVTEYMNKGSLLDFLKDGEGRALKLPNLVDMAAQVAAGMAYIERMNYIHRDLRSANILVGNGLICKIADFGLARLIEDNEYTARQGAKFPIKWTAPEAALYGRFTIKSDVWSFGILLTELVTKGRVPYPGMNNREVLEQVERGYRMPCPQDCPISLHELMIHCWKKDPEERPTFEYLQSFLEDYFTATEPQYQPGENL
Chain of Ribosomal protein S6 kinase alpha-1 (Homo sapiens) (Q15418 whole entry): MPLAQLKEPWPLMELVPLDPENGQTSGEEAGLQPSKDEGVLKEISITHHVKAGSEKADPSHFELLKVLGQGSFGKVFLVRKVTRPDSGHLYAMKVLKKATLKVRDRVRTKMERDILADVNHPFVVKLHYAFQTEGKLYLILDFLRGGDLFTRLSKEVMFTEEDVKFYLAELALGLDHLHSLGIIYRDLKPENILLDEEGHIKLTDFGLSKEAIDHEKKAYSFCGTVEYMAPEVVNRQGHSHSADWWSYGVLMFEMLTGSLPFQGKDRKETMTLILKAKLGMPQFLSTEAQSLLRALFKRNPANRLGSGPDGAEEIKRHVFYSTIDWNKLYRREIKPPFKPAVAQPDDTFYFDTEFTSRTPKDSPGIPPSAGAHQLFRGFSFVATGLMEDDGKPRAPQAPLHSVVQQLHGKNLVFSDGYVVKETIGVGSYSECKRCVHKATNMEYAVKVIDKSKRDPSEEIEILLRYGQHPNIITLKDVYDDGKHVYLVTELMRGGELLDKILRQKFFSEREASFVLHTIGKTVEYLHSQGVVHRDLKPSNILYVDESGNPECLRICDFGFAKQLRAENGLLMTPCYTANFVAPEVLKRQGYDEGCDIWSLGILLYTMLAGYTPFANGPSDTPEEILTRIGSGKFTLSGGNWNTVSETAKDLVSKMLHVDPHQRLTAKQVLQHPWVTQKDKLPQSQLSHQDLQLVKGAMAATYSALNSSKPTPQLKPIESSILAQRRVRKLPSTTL
Chain of Ribosomal protein S6 kinase alpha-5 (Homo sapiens) (O75582 whole entry, looked up): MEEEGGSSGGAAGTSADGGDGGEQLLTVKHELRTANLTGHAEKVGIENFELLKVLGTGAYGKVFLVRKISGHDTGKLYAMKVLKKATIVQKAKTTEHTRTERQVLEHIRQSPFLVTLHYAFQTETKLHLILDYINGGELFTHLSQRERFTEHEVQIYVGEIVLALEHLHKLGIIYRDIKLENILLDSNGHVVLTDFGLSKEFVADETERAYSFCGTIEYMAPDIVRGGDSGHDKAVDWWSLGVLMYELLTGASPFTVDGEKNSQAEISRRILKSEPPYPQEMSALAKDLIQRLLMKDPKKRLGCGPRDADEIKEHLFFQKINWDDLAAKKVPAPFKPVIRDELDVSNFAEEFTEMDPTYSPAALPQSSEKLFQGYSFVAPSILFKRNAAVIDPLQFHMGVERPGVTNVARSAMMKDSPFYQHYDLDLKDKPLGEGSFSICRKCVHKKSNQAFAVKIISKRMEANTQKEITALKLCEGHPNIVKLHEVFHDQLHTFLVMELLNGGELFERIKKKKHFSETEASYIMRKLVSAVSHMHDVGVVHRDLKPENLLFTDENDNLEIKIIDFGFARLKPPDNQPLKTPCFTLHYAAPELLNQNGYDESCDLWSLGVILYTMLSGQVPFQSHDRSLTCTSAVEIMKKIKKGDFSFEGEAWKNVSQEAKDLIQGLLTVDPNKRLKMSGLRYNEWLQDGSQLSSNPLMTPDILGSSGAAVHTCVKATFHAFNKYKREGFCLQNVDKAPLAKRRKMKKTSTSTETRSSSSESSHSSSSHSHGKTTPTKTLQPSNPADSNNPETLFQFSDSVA
Chain of Ribosomal protein S6 kinase alpha-3 (Homo sapiens), P51812 [C436V] (P51812 whole entry C436V): as the sequence (P51812 whole entry, the tested form may be a part) above, with C436V counted along it
Chain of Ribosomal protein S6 kinase alpha-3 (Homo sapiens, UniProt P51812, C436V) (P51812 whole entry C436V, the tested form may be a part): as the sequence (P51812 whole entry, the tested form may be a part) above, with C436V counted along it
Chain of Ribosomal protein S6 kinase alpha-5 (Homo sapiens), O75582 [M498T] (O75582 whole entry M498T): as the sequence (O75582 whole entry, looked up) above, with M498T counted along it
Chain of Ribosomal protein S6 kinase alpha-3 (Homo sapiens), P51812 [T493M] (P51812 whole entry T493M): as the sequence (P51812 whole entry, the tested form may be a part) above, with T493M counted along it
Chain of Ribosomal protein S6 kinase alpha-3 (Homo sapiens, UniProt P51812, T493M) (P51812 whole entry T493M, the tested form may be a part): as the sequence (P51812 whole entry, the tested form may be a part) above, with T493M counted along it

pIC50 [1]: 5.92
pIC50 [2]: 6.37
pIC50 [3]: < 4.52
SMILES: Cc1ccc(-c2cn(CCCO)c3ncnc(N)c23)cc1

Activity [4]: Active
Activity [5]: inactive
Activity [6]: inactive
Activity [7]: Active
Activity [8]: Active
Activity [9]: Active
Activity [10]: Active
SMILES: Cc1ccc(-c2c(C(=O)CF)n(CCCOC(=O)NCCCCNC(=O)CCCC[C@@H]3SC[C@H]4NC(=O)N[C@@H]34)c3ncnc(N)c23)cc1

SMILES: Cc1ccc(-c2c(C(=O)CCl)n(CCCO)c3ncnc(N)c23)cc1
pIC50 [11]: 7.00
Activity [12]: inactive
Activity [13]: Active
Activity [14]: 75%
Activity [15]: 2%

pEC50 [16]: 6.70
Activity [17]: inactive
Activity [18]: Active
pIC50 [11]: 9.00
SMILES: Cc1ccc(-c2c(C(=O)CF)n(CCCO)c3ncnc(N)c23)cc1
Activity [19]: inactive
Activity [20]: inactive
Activity [21]: inactive
